Laboratory results taken from ChEMBL document CHEMBL4699631, “Antimalarial and anti-inflammatory activities of new chloroquine and primaquine hybrids: Targeting the blockade of malaria parasite transmission” (Bioorg Med Chem, 2020).

Assays:
[1] = tested on: Plasmodium gallinaceum; assay: Antimalarial activity against Plasmodium gallinaceum vectored in Aedes fluviatilis infected in chicken assessed as reduction in oocyst number at 25 mg/kg, po measured after 4 hrs by Giemsa staining based microscopic analysis relative to control; assay type: functional; parameters: scale not given: the % may be the effect or the level left
Outline: (§1)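 One-day-old chickens infected intramuscularly with P. gallinaceum-infected erythrocytes; parasitemia and gametocytemia followed by daily Giemsa-stained smears. Chickens with rising parasitemia below 10% fed to starved (12 h) female Ae. fluviatilis (kept 28 °C, 80% humidity) at 0 h (control) and 4 h after dosing (test compound 25–50 mg/kg; PQ 15 mg/kg). Oocyst counts and mosquito infection rates compared with nontreated groups.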

[2] = Cytotoxicty against mouse J774.A1 cells assessed as cell viability at 100 uM incubated for 24 hrs by resazurin dye based assay (reference value: 100 %); details: read-out: Activity
Outline: (§2)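 J774A.1 macrophages grown in DMEM with 10% FBS and 0.1% gentamycin, seeded at 1×10^5 cells/well. Exposed to compounds at 0, 12.5, 25, 50 or 100 μM for 24 h. Resazurin (10 μg/ml) added for 3 h, then fluorescence read. Run in triplicate. Viability given as percent of 0.2% DMSO-treated cells.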

[3] = tested on: Plasmodium gallinaceum; assay: Antimalarial activity against Plasmodium gallinaceum vectored in Aedes fluviatilis infected in chicken assessed as reduction in mosquito infection at 50 mg/kg, po measured after 4 hrs by Giemsa staining based microscopic analysis relative to control; assay type: functional; outline: as §1
[4] = tested on: Plasmodium gallinaceum; assay: Antimalarial activity against Plasmodium gallinaceum vectored in Aedes fluviatilis infected in chicken assessed as reduction in gametocyte stage at 25 mg/kg, po measured immediately by Giemsa staining based microscopic analysis relative to control; assay type: functional; parameters: scale not given: the % may be the effect or the level left; details: time 0 hrs; outline: as §1
[5] = Cytotoxicty against mouse J774.A1 cells assessed as cell viability at 25 uM incubated for 24 hrs by resazurin dye based assay (reference value: 100 %); details: read-out: Activity; outline: as §2
[6] = tested on: Plasmodium gallinaceum; assay: Antimalarial activity against Plasmodium gallinaceum vectored in Aedes fluviatilis infected in chicken assessed as reduction in mosquito infection at 25 mg/kg, po measured after 4 hrs by Giemsa staining based microscopic analysis relative to control; assay type: functional; outline: as §1
[7] = tested on: Plasmodium gallinaceum; assay: Antimalarial activity against Plasmodium gallinaceum vectored in Aedes fluviatilis infected in chicken assessed as reduction in oocyst number at 50 mg/kg, po measured after 4 hrs by Giemsa staining based microscopic analysis relative to control; assay type: functional; parameters: scale not given: the % may be the effect or the level left; outline: as §1
[8] = tested on: Plasmodium gallinaceum; assay: Antimalarial activity against Plasmodium gallinaceum vectored in Aedes fluviatilis infected in chicken assessed as reduction in mosquito infection at 25 mg/kg, po measured immediately by Giemsa staining based microscopic analysis relative to control; assay type: functional; parameters: scale not given: the % may be the effect or the level left; details: time 0 hrs; outline: as §1
[9] = tested on: Plasmodium gallinaceum; assay: Antimalarial activity against Plasmodium gallinaceum vectored in Aedes fluviatilis infected in chicken assessed as reduction in gametocyte stage at 50 mg/kg, po measured immediately by Giemsa staining based microscopic analysis relative to control; assay type: functional; parameters: scale not given: the % may be the effect or the level left; details: time 0 hrs; outline: as §1
[10] = tested on: Plasmodium gallinaceum; assay: Antimalarial activity against Plasmodium gallinaceum vectored in Aedes fluviatilis infected in chicken assessed as reduction in oocyst number at 25 mg/kg, po measured immediately by Giemsa staining based microscopic analysis; assay type: functional; details: time 0 hrs; outline: as §1
[11] = tested on: Plasmodium gallinaceum; assay: Antimalarial activity against Plasmodium gallinaceum vectored in Aedes fluviatilis infected in chicken assessed as reduction in parasite growth at 25 mg/kg, po measured immediately by Giemsa staining based microscopic analysis relative to control; assay type: functional; parameters: scale not given: the % may be the effect or the level left; details: time 0 hrs; outline: as §1
[12] = tested on: J774.A1; assay: Inhibition of LPS-induced TNFalpha production in mouse J774.A1 cells incubated for 24 hrs by ELISA; assay type: functional, cell-based; details: dose microM 0.5-25, time 24.0 hrs
Outline: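 J774A.1 cells seeded at 2×10^6 cells/well. Pretreated with vehicle, dexamethasone 1 μM, or compounds at 0.5–25 μM. Stimulated with LPS 100 ng/ml for 24 h. Supernatants stored at −20 °C, then TNFα measured by sandwich ELISA in pg/mL. Triplicate, mean ± SEM.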

[13] = tested on: J774.A1; assay: Inhibition of LPS-induced NO production in mouse J774.A1 cells incubated for 24 hrs by Griess reagent based assay; assay type: functional, cell-based; details: dose microM 0.5-25, time 24.0 hrs
Outline: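 Compounds made as 10 mM DMSO stocks and diluted in medium. J774A.1 cells pre-incubated with compounds at 25 μM for screening, or 0.5–25 μM for dose-response, with dexamethasone 1 μM or 0.2% DMSO as controls. Stimulated with LPS 37.5 ng/ml plus IFNγ 25 U/ml for 24 h at 37 °C, 5% CO2. Supernatant nitrite measured by Griess at 540 nm. Triplicate, mean ± SEM.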

[14] = Cytotoxicty against mouse J774.A1 cells assessed as cell viability at 50 uM incubated for 24 hrs by resazurin dye based assay (reference value: 100 %); details: read-out: Activity; outline: as §2
[15] = tested on: Plasmodium gallinaceum; assay: Antimalarial activity against Plasmodium gallinaceum vectored in Aedes fluviatilis infected in chicken assessed as reduction in parasite growth at 50 mg/kg, po measured immediately by Giemsa staining based microscopic analysis relative to control; assay type: functional; parameters: scale not given: the % may be the effect or the level left; details: time 0 hrs; outline: as §1
[16] = tested on: Plasmodium falciparum; assay: Antimalarial activity against Plasmodium falciparum CQR (W2 clone) infected in human erythrocyte assessed as reduction in parasite growth incubated for 48 hrs by SYBR assay; assay type: functional, organism-based
Outline: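 W2 parasites cultured in A+ human erythrocytes in RPMI 1640 with ALBUMAX II, candle jar, 37 °C. Rings synchronized with sorbitol, then exposed to serial dilutions at 0.5% parasitemia and 2% hematocrit for 48 h at 37 °C. Lysis buffer with SYBR Safe, 30 min in the dark, fluorescence read at ex 485 nm. IC50 from sigmoid curve fit against drug-free control.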

[17] = Selectivity index, ratio of MDL50 for monkey BGM cells to IC50 for Plasmodium falciparum CQR (W2 clone) infected in human Erythrocyte; assay type: toxicity
Outline: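 SI calculated as MLD50 in BGM cells (neutral red, 24 h) divided by IC50 against P. falciparum W2 (SYBR, 48 h).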

[18] = Cytotoxicity against monkey BGM cells assessed as reduction in cell viability incubated for 24 hrs by neutral red dye based assay; details: chlorocebus aethiops, read-out: MDL50
Outline: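 BGM monkey kidney cells grown in RPMI 1640 with 10% heat-inactivated fetal serum and gentamicin, 5% CO2, 37 °C. Cells allowed to adhere for 24 h, then exposed to compounds at 1000–1 μg/mL for 24 h. Neutral red uptake for 3 h, formaldehyde/CaCl2 fix, alcohol-acetic acid elution, absorbance at 540 nm. Viability taken as percent of untreated cells after background subtraction. MLD50 derived from this.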

[19] = tested on: Plasmodium gallinaceum; assay: Antimalarial activity against Plasmodium gallinaceum vectored in Aedes fluviatilis infected in chicken assessed as reduction in mosquito infection at 50 mg/kg, po measured immediately by Giemsa staining based microscopic analysis relative to control; assay type: functional; parameters: scale not given: the % may be the effect or the level left; details: time 0 hrs; outline: as §1
[20] = tested on: Plasmodium gallinaceum; assay: Antimalarial activity against Plasmodium gallinaceum vectored in Aedes fluviatilis infected in chicken assessed as reduction in oocyst number at 50 mg/kg, po measured immediately by Giemsa staining based microscopic analysis; assay type: functional; details: time 0 hrs; outline: as §1
[21] = Cytotoxicty against mouse J774.A1 cells assessed as cell viability at 12.5 uM incubated for 24 hrs by resazurin dye based assay (reference value: 100 %); details: read-out: Activity; outline: as §2
[22] = tested on: Plasmodium gallinaceum; assay: Antimalarial activity against Plasmodium gallinaceum vectored in Aedes fluviatilis infected in chicken assessed as reduction in oocyst number at 15 mg/kg, po measured immediately by Giemsa staining based microscopic analysis; assay type: functional; details: time 0 hrs; outline: as §1
[23] = tested on: Plasmodium gallinaceum; assay: Antimalarial activity against Plasmodium gallinaceum vectored in Aedes fluviatilis infected in chicken assessed as reduction in mosquito infection at 15 mg/kg, po measured after 4 hrs by Giemsa staining based microscopic analysis relative to control; assay type: functional; outline: as §1
[24] = tested on: Plasmodium gallinaceum; assay: Antimalarial activity against Plasmodium gallinaceum vectored in Aedes fluviatilis infected in chicken assessed as reduction in gametocyte stage at 15 mg/kg, po measured immediately by Giemsa staining based microscopic analysis relative to control; assay type: functional; parameters: scale not given: the % may be the effect or the level left; details: time 0 hrs; outline: as §1
[25] = tested on: Plasmodium gallinaceum; assay: Antimalarial activity against Plasmodium gallinaceum vectored in Aedes fluviatilis infected in chicken assessed as reduction in oocyst number at 15 mg/kg, po measured after 4 hrs by Giemsa staining based microscopic analysis relative to control; assay type: functional; parameters: scale not given: the % may be the effect or the level left; outline: as §1
[26] = tested on: Plasmodium gallinaceum; assay: Antimalarial activity against Plasmodium gallinaceum vectored in Aedes fluviatilis infected in chicken assessed as reduction in mosquito infection at 15 mg/kg, po measured immediately by Giemsa staining based microscopic analysis relative to control; assay type: functional; parameters: scale not given: the % may be the effect or the level left; details: time 0 hrs; outline: as §1
[27] = tested on: Plasmodium gallinaceum; assay: Antimalarial activity against Plasmodium gallinaceum vectored in Aedes fluviatilis infected in chicken assessed as reduction in parasite growth at 15 mg/kg, po measured immediately by Giemsa staining based microscopic analysis relative to control; assay type: functional; parameters: scale not given: the % may be the effect or the level left; details: time 0 hrs; outline: as §1

SMILES: COc1cc(NC(C)CCCNC(=O)C(F)(F)c2cc(Cl)ccc2NC(C)=O)c2ncccc2c1 (stereo not given)
- Activity [1]: 0%
- viability at 24 h, 100 µM [2]: 33.9%
- inhibition in vivo at 50 mg/kg [3]: 15%
- Activity [4]: 41%
- viability at 24 h, 25 µM [5]: 96.8%
- inhibition in vivo at 25 mg/kg [6]: 5%
- Activity [7]: 81.3%
- Activity [8]: 89%
- Activity [9]: 42%
- Activity [10]: 56
- Activity [11]: 4.7%
- inhibition [12]: Dose-dependent effect
- inhibition [13]: Dose-dependent effect
- viability at 24 h, 50 µM [14]: 56.2%
- Activity [15]: 10.3%
- IC50 [16]: 8.4 µM
- selectivity ratio [17]: 1.6
- CC50 at 24 h [18]: 13.6 µM
- Activity [19]: 95%
- Activity [20]: 166
- viability at 24 h, 12.5 µM [21]: 100%

SMILES: COc1cc(NC(C)CCCN)c2ncccc2c1 (stereo not given) [PRIMAQUINE]
- Activity [22]: 41
- inhibition in vivo at 15 mg/kg [23]: 100%
- Activity [24]: 45%
- Activity [25]: 100%
- Activity [26]: 85%
- IC50 [16]: 1.9 µM
- selectivity ratio [17]: 255
- CC50 at 24 h [18]: 483 µM
- Activity [27]: 7%
